In data set [1] the target is T1, recombinant T. b. brucei CTPS (Trypanosoma brucei brucei, UniProt Q4GZ95).
T1 sequence (Q4GZ95 1-589): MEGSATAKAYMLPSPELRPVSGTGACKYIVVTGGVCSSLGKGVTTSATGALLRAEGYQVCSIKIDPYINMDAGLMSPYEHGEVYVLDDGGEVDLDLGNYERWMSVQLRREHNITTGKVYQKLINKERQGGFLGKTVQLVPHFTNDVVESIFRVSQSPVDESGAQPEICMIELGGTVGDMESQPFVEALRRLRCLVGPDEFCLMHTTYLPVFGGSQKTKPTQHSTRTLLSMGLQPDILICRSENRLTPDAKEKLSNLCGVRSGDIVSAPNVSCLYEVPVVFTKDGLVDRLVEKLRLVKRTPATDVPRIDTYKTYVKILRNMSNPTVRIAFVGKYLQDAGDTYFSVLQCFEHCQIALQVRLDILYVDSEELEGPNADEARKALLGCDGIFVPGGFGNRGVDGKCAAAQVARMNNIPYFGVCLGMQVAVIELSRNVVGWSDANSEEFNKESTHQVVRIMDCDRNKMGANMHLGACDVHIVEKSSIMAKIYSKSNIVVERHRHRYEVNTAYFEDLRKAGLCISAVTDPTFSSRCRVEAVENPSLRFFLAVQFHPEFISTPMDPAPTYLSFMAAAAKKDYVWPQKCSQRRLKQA
The data set is described as follows: CTPS enzyme assay. It is filed as biochemical. The method, boiled down:
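Recombinant T. b. brucei CTPS measured by coupled spectrophotometric assay with pyruvate kinase/lactate dehydrogenase. Enzyme pre-incubated with varied test-compound concentrations at room temperature, then added to reaction mix; A341 decrease monitored; IC50.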

Data set [2] has as its system HeLa cells. The data set is described as follows: In vitro toxicity assay for HeLa mammalian cells. It counts as cell-based, human. The conditions noted are these: read-out: HeLa EC50. Summed up: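 Alamar Blue assay on HeLa cells grown in DMEM with 10% FCS and 2 mM L-glutamine. Cells plated at 3 × 10^5 cells mL−1 and exposed to serially diluted test compound for 16 h before Alamar Blue addition. Fluorescence read at ex 544/em 590 nm; EC50 derived from the dose-response.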

The subject of data set [3] is bloodstream form T. b. brucei (strain 427). As to the kind of experiment: In vitro toxicity assay for T. b. brucei. It is filed as cell-based. Conditions: for EC50: read-out: T. b. brucei EC50, strain 427, 48 h + 24 h Alamar Blue.
The target in data set [4] is T1, recombinant T. b. brucei CTPS. The conditions noted are these: 3-Br versus 3-Cl (Acivicin); cited from earlier work.
For data set [5], the system named is bloodstream form T. b. brucei (strain 427). Conditions: 3-Br versus 3-Cl (Acivicin); cited from earlier work.
In data set [6] the test system is HeLa cells. Conditions: 3-Br versus 3-Cl (Acivicin); cited from earlier work.
Setting [7] is: 16 hours incubation before Alamar Blue.

Data on 14 compounds can be found in PMC3744939 (ChemMedChem, 2012).

The structures appear in SMILES notation. Counter-ions that a name gives are not always drawn. Like-named read-outs stand apart in the source and are kept apart here.

Broadly, the IC50 is the point on the concentration scale where inhibition reaches its midpoint. The EC50 is the concentration at which the effect is half-maximal. `N[C@H](C(=O)O)[C@H]1CC(Cl)=NN1Cc1ccccc1` (relative stereo) [Compound 7a, (S*)-2-amino-2-((R*)-1-benzyl-3-chloro-4,5-dihydro-1H-pyrazol-5-yl)acetic acid hydrochloride]: the IC50 in data set [1] is more than 500 µM. The EC50 in the data set on HeLa cells [2] (Homo sapiens, HeLa, 16 h) was more than 500 µM.

Take `N[C@H](C(=O)O)[C@@H]1CC(Cl)=NN1Cc1ccccc1` (relative stereo) [Compound 7b, (S*)-2-amino-2-((S*)-1-benzyl-3-chloro-4,5-dihydro-1H-pyrazol-5-yl)acetic acid hydrochloride]: the concentration for half-maximal inhibition (IC50) in data set [1] was more than 500 µM. Also, the EC50 in the data set on HeLa cells [2] (Homo sapiens, HeLa, 16 h) was more than 500 µM.

On to `CCN1N=C(Cl)C[C@@H]1[C@H](N)C(=O)O.Cl` (relative stereo) [Compound 8a, (S*)-2-amino-2-((R*)-3-chloro-1-ethyl-4,5-dihydro-1H-pyrazol-5-yl)acetic acid hydrochloride], for which, in data set [1], the half-inhibitory concentration (IC50) stood at 0.1 ± 0.004 µM and the “inhibitory activity against CTPS, in words” value (shortened to “inhibitory activity”) is “sub-micromolar inhibition”. In addition, the “times more potent than Acivicin as a CTPS inhibitor” value in data set [1] (relative to Acivicin) is reported as “about three times more potent”. Moreover, the “S.I. selectivity index (EC50 HeLa/EC50 T. b. brucei)” value (shortened to “S.I. selectivity index”) in data set [3] was more than 5. Further, in data set [3] (methyl ester versus free amino acid), the “increase of trypanocidal activity upon conversion into the methyl ester (times)” value is recorded as “about 9”. Further, the EC50 in the data set with HeLa cells [2] (Homo sapiens, HeLa, 16 h) is more than 500 µM.

Turning to `CCN1N=C(Cl)C[C@H]1[C@H](N)C(=O)O` (relative stereo) [Compound 8b, (S*)-2-amino-2-((S*)-3-chloro-1-ethyl-4,5-dihydro-1H-pyrazol-5-yl)acetic acid hydrochloride], the IC50 in data set [1] is more than 500 µM. Further, the EC50 with HeLa cells [2] (Homo sapiens, HeLa, 16 h) was more than 500 µM.

Consider `COC(=O)[C@@H](N)[C@@H]1CC(Br)=NO1` [1-COOMe], for which the EC50 came to 2.1 ± 0.5 µM in data set [3] and 12.5 ± 1.6 µM in the data set on HeLa cells [2] (setting [7]).

For `Cl.NCCN1N=C(Cl)CC1C(N)C(=O)O` (centres unmarked) [9a,b, 2-amino-2-(1-(2-aminoethyl)-3-chloro-4,5-dihydro-1H-pyrazol-5-yl)acetic acid monohydrochloride], in data set [1], the concentration for half-maximal inhibition (IC50) amounted to 0.125 ± 0.002 µM and the “inhibitory activity” value is on record as “sub-micromolar inhibition”. The “times more potent than Acivicin as a CTPS inhibitor” value in data set [1] (relative to Acivicin) is “about three times more potent”. Moreover, the EC50 in the data set on HeLa cells [2] (Homo sapiens, HeLa, 16 h) is more than 500 µM.

As to `N[C@H](C(=O)O)[C@@H]1CC(Cl)=NO1` [Acivicin, reference compound], in data set [3], the “S.I. selectivity index” value turned out to be 36. Besides, the EC50 in the data set on HeLa cells [2] (Homo sapiens, HeLa, 16 h) was determined as 16.3 µM.

Regarding `COC(=O)[C@@H](N)[C@@H]1CC(Cl)=NO1` [Acivicin-COOMe], the half-maximal effective concentration (EC50) in data set [3] was 22.4 ± 1.3 µM; with HeLa cells [2] (setting [7]) it was 41.9 ± 3.1 µM.

`N[C@H](C(=O)O)[C@@H]1CC(Br)=NO1` [Compound 1, Br-Acivicin]: in data set [1] (relative to Acivicin), the “times more potent than Acivicin as a CTPS inhibitor” value is recorded as 3. Besides, the half-maximal effective concentration (EC50) was found to be 0.038 ± 0.013 µM in data set [3] and 15.1 ± 1.2 µM in the data set on HeLa cells [2] (setting [7]). Also, the “times more efficacious than Acivicin as an anti-trypanosomal agent” value in data set [3] (relative to Acivicin) came to 12. Besides, in data set [4], the “increase of the inhibitory potency against CTPS” value is given as “three fold”. In addition, in data set [5], the “increase in the in vitro anti-trypanosomal activity” value is “twelve-fold”. In the data set with HeLa cells [6], the “toxicity against mammalian cells” value was “unaffected”.

Take `COC1=NO[C@H]([C@H](N)C(=O)O)C1` [Compound 2, (S)-2-amino-2-((S)-3-methoxy-4,5-dihydroisoxazol-5-yl)acetic acid]: the 50% inhibitory concentration (IC50) in data set [1] was more than 500 µM. Also, the “S.I. selectivity index” value in data set [3] is reported as more than 5. The EC50 in the data set on HeLa cells [2] (Homo sapiens, HeLa, 16 h) was more than 500 µM.

Turning to `CN(C)C1=NO[C@H]([C@H](N)C(=O)O)C1` [Compound 3, (S)-2-amino-2-((S)-3-(dimethylamino)-4,5-dihydroisoxazol-5-yl)acetic acid], in data set [1], the 50% inhibitory concentration (IC50) is more than 500 µM and the “inhibitory activity” value is “complete loss of the inhibitory potency”. In addition, in data set [3], the “S.I. selectivity index” value is on record as more than 5. For the same compound, the EC50 in the data set with HeLa cells [2] (Homo sapiens, HeLa, 16 h) is more than 500 µM.

`O=C(O)CC1CC(Br)=NO1` (centres unmarked) [Compound 4, 2-(3-bromo-4,5-dihydroisoxazol-5-yl)acetic acid]: in data set [1], the IC50 is more than 500 µM and the “inhibitory activity” value was “inactive”. Besides, the “S.I. selectivity index” value in data set [3] was more than 5. In addition, the half-maximal effective concentration (EC50) in the data set on HeLa cells [2] (Homo sapiens, HeLa, 16 h) is more than 500 µM.

As for `CC(C)(C)OC(=O)N[C@H](C(=O)O)[C@@H]1CC(Br)=NO1` [Compound 5], the “CTPS inhibitory potency relative to Br-Acivicin” value in data set [1] (relative to Br-Acivicin) is “twice more potent”. Also, the EC50 amounted to 3.4 ± 0.4 µM in data set [3] and 4.6 ± 0.5 µM in the data set with HeLa cells [2] (setting [7]).

Turning to `O=C(N[C@H](C(=O)O)[C@@H]1CC(Br)=NO1)OCc1ccccc1` [Compound 6, (S)-(benzyloxycarbonylamino)-2-((S)-3-bromo-4,5-dihydro-isoxazol-5-yl)acetic acid], the IC50 in data set [1] was determined as 1.74 ± 0.4 µM. Also, the “times weaker than Acivicin as a CTPS inhibitor” value in data set [1] (relative to Acivicin) came to 5. Moreover, in data set [1] (relative to Br-Acivicin), the “times weaker than Br-Acivicin as a CTPS inhibitor” value is 17. For the same compound, in the data set with HeLa cells [2] (Homo sapiens, HeLa, 16 h), the EC50 was found to be 410 ± 39 µM.
